Experimental data: ChEMBL document CHEMBL2417414, “Total synthesis and biological evaluation of clavaminol-G and its analogs” (Eur J Med Chem, 2013); call rule not given here
Converted amounts (≈) assume the structure as drawn.

Key:
A549 = experiment: Cytotoxicity against human A549 cells by MTT assay; type: functional, cell-based
Procedure, shortened: (§1)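 MTT assay on ATCC lines: A549 (CCL-185, alveolar adenocarcinoma), HeLa (CCL-2, cervical), MDA-MB-231 (HTB-26) and MCF7 (HTB-22, breast adenocarcinoma). IC50 calculated from absorbance dose–response curves. Values are the average of two independent experiments.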

MCF7 = experiment: Cytotoxicity against human MCF7 cells by MTT assay; type: functional, cell-based; procedure, shortened: as §1
HeLa = experiment: Cytotoxicity against human HeLa cells by MTT assay; type: functional, cell-based; procedure, shortened: as §1
MDA-MB-231 = experiment: Cytotoxicity against human MDA-MB-231 cells by MTT assay; type: functional, cell-based; procedure, shortened: as §1
Staphylococcus aureus [1] = experiment: Antibacterial activity against Staphylococcus aureus MLS16 MTCC 2940 after 24 hrs by well diffusion method; type: functional; conditions: MLS16 MTCC 2940, 24 h
Procedure, shortened: (§2)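 MTCC strains spread on Mueller-Hinton agar plates with 0.1 mL of suspension at 1.5 × 10^8 CFU/mL (0.5 McFarland). Neomycin served as the antibacterial control, fluconazole and miconazole as antifungal controls, and DMSO as the negative control. Plates incubated 24 h at 30 °C. MIC was taken as the lowest amount giving an inhibition zone. Duplicates, mean reported.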

Micrococcus luteus = experiment: Antibacterial activity against Micrococcus luteus MTCC 2470 after 24 hrs by well diffusion method; type: functional; conditions: MTCC 2470, 24 h; procedure, shortened: as §2
Candida parapsilosis = experiment: Antifungal activity against Candida parapsilosis MTCC 1744 after 24 hrs by well diffusion method; type: functional; conditions: Lodderomyces parapsilosis, MTCC 1744, 24 h; procedure, shortened: as §2
Pichia kudriavzevii = experiment: Antifungal activity against Issatchenkia orientalis MTCC 3020 after 24 hrs by well diffusion method; type: functional; conditions: MTCC 3020, 24 h; procedure, shortened: as §2
Raoultella planticola = experiment: Antibacterial activity against Klebsiella planticola MTCC 530 after 24 hrs by well diffusion method; type: functional; conditions: MTCC 530, 24 h; procedure, shortened: as §2
Candida albicans [2] = experiment: Antifungal activity against Candida albicans MTCC 854 after 24 hrs by well diffusion method; type: functional; conditions: MTCC 854, 24 h
Procedure, shortened: (§3)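 Agar well diffusion on Mueller-Hinton agar seeded with 0.1 mL of suspension at 1.5 × 10^8 CFU/mL (0.5 McFarland). Fluconazole and miconazole served as positive controls, DMSO as negative control. Plates incubated 24 h at 30 °C. MIC taken as the lowest amount giving an inhibition zone; duplicates, mean reported.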

Candida albicans [3] = experiment: Antifungal activity against Candida albicans MTCC 7315 after 24 hrs by well diffusion method; type: functional; conditions: MTCC 7315, 24 h; procedure, shortened: as §3
Escherichia coli = experiment: Antibacterial activity against Escherichia coli MTCC 739 after 24 hrs by well diffusion method; type: functional; conditions: MTCC 739, 24 h; procedure, shortened: as §2
Pichia sporocuriosa = experiment: Antifungal activity against Issatchenkia hanoiensis MTCC 4755 after 24 hrs by well diffusion method; type: functional; conditions: MTCC 4755, 24 h; procedure, shortened: as §2
Candida albicans [4] = experiment: Antifungal activity against Candida albicans MTCC 3018 after 24 hrs by well diffusion method; type: functional; conditions: MTCC 3018, 24 h; procedure, shortened: as §3
Candida albicans [5] = experiment: Antifungal activity against Candida albicans MTCC 3958 after 24 hrs by well diffusion method; type: functional; conditions: MTCC 3958, 24 h; procedure, shortened: as §3
Candida albicans [6] = experiment: Antifungal activity against Candida albicans MTCC 4748 after 24 hrs by well diffusion method; type: functional; conditions: MTCC 4748, 24 h; procedure, shortened: as §3
Candida albicans [7] = experiment: Antifungal activity against Candida albicans MTCC 3017 after 24 hrs by well diffusion method; type: functional; conditions: MTCC 3017, 24 h; procedure, shortened: as §3
Pseudomonas aeruginosa = experiment: Antibacterial activity against Pseudomonas aeruginosa MTCC 2453 after 24 hrs by well diffusion method; type: functional; conditions: MTCC 2453, 24 h; procedure, shortened: as §2
Staphylococcus aureus [8] = experiment: Antibacterial activity against Staphylococcus aureus MTCC 96 after 24 hrs by well diffusion method; type: functional; conditions: MTCC 96, 24 h; procedure, shortened: as §2
Nakaseomyces glabratus = experiment: Antifungal activity against Candida glabrata MTCC 3019 after 24 hrs by well diffusion method; type: functional; conditions: MTCC 3019, 24 h; procedure, shortened: as §2
Candida albicans [9] = experiment: Antifungal activity against Candida albicans MTCC 1637 after 24 hrs by well diffusion method; type: functional; conditions: MTCC 1637, 24 h; procedure, shortened: as §3
[Candida] aaseri = Antifungal activity against Candida aaseri MTCC 1962 after 24 hrs by well diffusion method; type: functional; conditions: Yamadazyma aaseri, MTCC 1962, 24 h; procedure, shortened: as §2
Bacillus subtilis = experiment: Antibacterial activity against Bacillus subtilis MTCC 121 after 24 hrs by well diffusion method; type: functional; conditions: MTCC 121, 24 h; procedure, shortened: as §2
Candida albicans [10] = experiment: Antifungal activity against Candida albicans MTCC 183 after 24 hrs by well diffusion method; type: functional; conditions: MTCC 183, 24 h; procedure, shortened: as §3
[11] = Homo sapiens, A549, read-out: IC50
[12] = Homo sapiens, MCF7, read-out: IC50
[13] = Homo sapiens, HeLa, read-out: IC50
[14] = Homo sapiens, MDA-MB-231, read-out: IC50

| SMILES | IC50 (MCF7; mcf7) | IC50 (MDA-MB-231; mda-mb-231) | IC50 (A549; [11]) | MIC (Candida parapsilosis) | MIC (Pichia kudriavzevii) | MIC (Candida albicans [2]) | MIC (Candida albicans [3]) | MIC (Pichia sporocuriosa) | MIC (Candida albicans [4]) | MIC (Candida albicans [5]) | IC50 (MCF7; [12]) | IC50 (HeLa; [13]) | MIC (Candida albicans [6]) | MIC (Candida albicans [7]) | IC50 (MDA-MB-231; [14]) | MIC (Nakaseomyces glabratus) | MIC (Candida albicans [9]) | MIC ([Candida] aaseri) | MIC (Candida albicans [10]) | further results |
| --- | --- | --- | --- | --- | --- | --- | --- | --- | --- | --- | --- | --- | --- | --- | --- | --- | --- | --- | --- | --- |
| CCCCCCCCCC(O)CNC(C)=O (stereo not drawn) | Not Active | Not Active | – | – | – | – | – | – | – | – | – | – | – | – | – | – | – | – | – | IC50 (A549; a549): Not Active; IC50 (HeLa; hela): Not Active |
| CCCCCCCCCC(O)CN (stereo not drawn) | – | – | 6.78 µM | 18.8 µg/mL (≈ 100 µM) | 18.8 µg/mL (≈ 100 µM) | 18.8 µg/mL (≈ 100 µM) | 18.8 µg/mL (≈ 100 µM) | 18.8 µg/mL (≈ 100 µM) | 18.8 µg/mL (≈ 100 µM) | 18.8 µg/mL (≈ 100 µM) | 3.88 µM | 4.36 µM | 18.8 µg/mL (≈ 100 µM) | 18.8 µg/mL (≈ 100 µM) | 4.02 µM | 18.8 µg/mL (≈ 100 µM) | 18.8 µg/mL (≈ 100 µM) | 18.8 µg/mL (≈ 100 µM) | 18.8 µg/mL (≈ 100 µM) | MIC (Staphylococcus aureus [1]): 18.8 µg/mL (≈ 100 µM); MIC (Micrococcus luteus): 18.8 µg/mL (≈ 100 µM); MIC (Raoultella planticola): 18.8 µg/mL (≈ 100 µM); MIC (Escherichia coli): 18.8 µg/mL (≈ 100 µM); MIC (Pseudomonas aeruginosa): 18.8 µg/mL (≈ 100 µM); MIC (Staphylococcus aureus [8]): 18.8 µg/mL (≈ 100 µM); MIC (Bacillus subtilis): 18.8 µg/mL (≈ 100 µM) |
| COC(=O)CCCCCCCCC(O)CN (stereo not drawn) | – | – | 7.89 µM | – | – | – | – | – | – | – | 10.2 µM | 3.59 µM | – | – | 29.8 µM | – | – | – | – | – |
| NCC(O)CCCCCCCCC(=O)O (stereo not drawn) | Not Active | Not Active | – | – | – | – | – | – | – | – | – | – | – | – | – | – | – | – | – | IC50 (A549; a549): Not Active; IC50 (HeLa; hela): Not Active |
| NCC(O)CCCCCCCCCO (stereo not drawn) | Not Active | Not Active | 16.2 µM | – | – | – | – | – | – | – | – | 8.79 µM | – | – | – | – | – | – | – | – |
| COc1cccc2c1C(=O)c1c(O)c3c(c(O)c1C2=O)C[C@@](O)(C(=O)CO)C[C@@H]3O[C@H]1C[C@H](N)[C@H](O)[C@H](C)O1 [DOXORUBICIN] | – | – | – | – | – | – | – | – | – | – | 1.05 µM | – | – | – | 0.5 µM | – | – | – | – | – |
| OC(Cn1cncn1)(Cn1cncn1)c1ccc(F)cc1F [FLUCONAZOLE] | – | – | – | 18.8 µg/mL (≈ 61.2 µM) | 150 µg/mL (≈ 490 µM) | 37.5 µg/mL (≈ 122 µM) | 37.5 µg/mL (≈ 122 µM) | 75 µg/mL (≈ 245 µM) | 37.5 µg/mL (≈ 122 µM) | 75 µg/mL (≈ 245 µM) | – | – | 37.5 µg/mL (≈ 122 µM) | 75 µg/mL (≈ 245 µM) | – | 75 µg/mL (≈ 245 µM) | 75 µg/mL (≈ 245 µM) | 37.5 µg/mL (≈ 122 µM) | 37.5 µg/mL (≈ 122 µM) | – |
| Clc1ccc(COC(Cn2ccnc2)c2ccc(Cl)cc2Cl)c(Cl)c1 (stereo not drawn) [MICONAZOLE] | – | – | – | 9.37 µg/mL (≈ 22.5 µM) | 9.37 µg/mL (≈ 22.5 µM) | 9.37 µg/mL (≈ 22.5 µM) | 9.37 µg/mL (≈ 22.5 µM) | 9.37 µg/mL (≈ 22.5 µM) | 9.37 µg/mL (≈ 22.5 µM) | 9.37 µg/mL (≈ 22.5 µM) | – | – | 9.37 µg/mL (≈ 22.5 µM) | 9.37 µg/mL (≈ 22.5 µM) | – | 9.37 µg/mL (≈ 22.5 µM) | 9.37 µg/mL (≈ 22.5 µM) | 9.37 µg/mL (≈ 22.5 µM) | 9.37 µg/mL (≈ 22.5 µM) | – |
